Where “and” joins values, the source holds several entries; their conditions need not be identical. Equal values may be shown once.
Assays:
Type in all cases: physicochemical
[1] = Absorption spectroscopy of bacteriochlorins; details: for Bmax abs / IQy/IB / Qy abs / Qy abs fwhm / ∑Qy/∑B: room temperature; for bathochromic shift in the Qy band relative to that for B2: in DMF or water
[2] = Fluorescence emission spectroscopy of bacteriochlorins; details: for Qy em / Qy em fwhm: room temperature
Summary of the method: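 Absorption and fluorescence spectra were recorded at room temperature in DMF and in […] water (one analogue in DMSO). The Qy/B ratio is the ratio of integrated Qy to integrated B absorption intensity. The Stokes shift is the Qy fluorescence maximum minus the Qy absorption peak.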

[3] = Excited-state photophysical properties; details: for Φf (fluorescence quantum yield) / Φisc (intersystem crossing yield) / τS (lifetime of lowest singlet excited state) / kf^−1 / kic^−1 / kisc^−1 / Φic (internal conversion yield): room temperature; for kf^−1 / kic^−1 / kisc^−1: kx = Φx/τS; for Φic (internal conversion yield): Φic = 1 - Φf - Φisc
[4] = Water solubility / aggregation by absorption versus concentration in water; details: neat deionized water, 1000-fold concentration range (∼200–700 µM to ∼0.20–0.70 µM)
Summary of the method: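 Absorption spectra were taken in neat deionized water over a ~1000-fold concentration range (~200–700 µM to ~0.20–0.70 µM). Pathlength was changed reciprocally ([…]), and spectra were normalized at the Qy band. Concentration was calculated from absorbance in the 1-cm cuvette assuming ε(Qy) = 120,000 M−1cm−1.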

| Substance | Bmax abs ([1]; DMF) [nm] | IQy/IB ([1]; DMF) | Qy abs ([1]; DMF) [nm] | Qy abs fwhm ([1]; DMF) [nm] | ∑Qy/∑B ([1]; DMF) | Bmax abs ([1]; water with 5% DMF as cosolvent) [nm] | IQy/IB ([1]; water with 5% DMF as cosolvent) | Qy abs ([1]; water with 5% DMF as cosolvent) [nm] | Qy abs fwhm ([1]; water with 5% DMF as cosolvent) [nm] | ∑Qy/∑B ([1]; water with 5% DMF as cosolvent) | Qy em ([2]; DMF) [nm] | Qy em fwhm ([2]; DMF) [nm] | Qy em ([2]; water with 5% DMF as cosolvent) [nm] | Qy em fwhm ([2]; water with 5% DMF as cosolvent) [nm] | Φf (fluorescence quantum yield) ([3]; DMF) | Φisc (intersystem crossing yield) ([3]; DMF) | τS (lifetime of lowest singlet excited state) ([3]; DMF) | kf^−1 ([3]; DMF) [ns] | kic^−1 ([3]; DMF) [ns] | kisc^−1 ([3]; DMF) [ns] | further results |
| --- | --- | --- | --- | --- | --- | --- | --- | --- | --- | --- | --- | --- | --- | --- | --- | --- | --- | --- | --- | --- | --- |
| 15-[4-(3-Carboxyethyl)phenyl]-3,13-dimethoxycarbonyl-2,12-bis[3,5-bis(3,6,9,12,15,18,21,24-octaoxahexacosanyl-26-amidomethyl)phenyl]-5-methoxy-8,8,18,18-tetramethylbacteriochlorin [B3] | 375 | 0.74 | 741 | 23 | 0.52 | 374 | 0.81 | 742 | 24 | 0.57 | 748 | 27 | 750 | 28 | 0.21 | 0.47 | 3.27 ns | 15 | 10 | 7 | bathochromic shift in the Qy band relative to that for B2 [1]: ~16 nm; (Stokes) shift of Qy fluorescence maximum from Qy absorption peak ([2]; water): 8–9 nm; Φic (internal conversion yield) ([3]; DMF): 0.32; reduction of Φf in water vs DMF [3]: 38%; Φf (fluorescence quantum yield) ([3]; water with 5% DMF as cosolvent): 0.13; Φisc (intersystem crossing yield) ([3]; water with 5% DMF as cosolvent): 0.45; τS (lifetime of lowest singlet excited state) ([3]; water with 5% DMF as cosolvent): 3.39 ns; kf^−1 ([3]; water with 5% DMF as cosolvent): 27 ns; kic^−1 ([3]; water with 5% DMF as cosolvent): 8 ns; kisc^−1 ([3]; water with 5% DMF as cosolvent): 8 ns; Φic (internal conversion yield) ([3]; water with 5% DMF as cosolvent): 0.42 |
| 2,12-Bis[3,5-bis(11-methoxy-3,6,9-trioxaundecylamidomethyl)phenyl]-15-(7-carboxy-1-heptyl)-3,13-dimethoxycarbonyl-5-methoxy-8,8,18,18-tetramethylbacteriochlorin [B4] | 377 | 0.63 | 754 | 30 | 0.55 | 368 | 0.62 | 753 | 32 | 0.52 | 760 | 31 | 759 | 33 | 0.12 | 0.33 | 3.46 ns | 28 | 6 | 10 | bathochromic shift in the Qy band relative to that for B2 [1]: ~28 nm; Φic (internal conversion yield) ([3]; DMF): 0.55; reduction of Φf in water vs DMF [3]: 71%; Φf (fluorescence quantum yield) ([3]; water with 5% DMF as cosolvent): 0.035; Φisc (intersystem crossing yield) ([3]; water with 5% DMF as cosolvent): 0.31; τS (lifetime of lowest singlet excited state) ([3]; water with 5% DMF as cosolvent): 3.21 ns; kf^−1 ([3]; water with 5% DMF as cosolvent): 92 ns; kic^−1 ([3]; water with 5% DMF as cosolvent): 5 ns; kisc^−1 ([3]; water with 5% DMF as cosolvent): 10 ns; Φic (internal conversion yield) ([3]; water with 5% DMF as cosolvent): 0.65 |
| 3,13-Dimethoxycarbonyl-2,12-bis[3,5-bis(3,6,9,12,15,18,21,24-octaoxahexacosanyl-26-amidomethyl)phenyl]-5-methoxy-8,8,18,18-tetramethylbacteriochlorin [II] | 373 | 0.79 | 750 | 24 | 0.42 | 369 | 0.75 | 751 | 26 | 0.40 | 756 | 27 | 760 | 31 | 0.11 | 0.32 | 3.02 ns | 27 | 5 | 9 | bathochromic shift in the Qy band relative to that for B2 [1]: ~25 nm; (Stokes) shift of Qy fluorescence maximum from Qy absorption peak ([2]; water): 8–9 nm; Φic (internal conversion yield) ([3]; DMF): 0.57; reduction of Φf in water vs DMF [3]: 29%; Φf (fluorescence quantum yield) ([3]; water with 5% DMF as cosolvent): 0.078; Φisc (intersystem crossing yield) ([3]; water with 5% DMF as cosolvent): 0.31; τS (lifetime of lowest singlet excited state) ([3]; water with 5% DMF as cosolvent): 2.96 ns; kf^−1 ([3]; water with 5% DMF as cosolvent): 38 ns; kic^−1 ([3]; water with 5% DMF as cosolvent): 5 ns; kisc^−1 ([3]; water with 5% DMF as cosolvent): 10 ns; Φic (internal conversion yield) ([3]; water with 5% DMF as cosolvent): 0.61 |
| 2,12-Bis[3,5-bis(3,6,9,12,15,18,21,24-octaoxahexacosanyl-26-amidomethyl)phenyl]-15^2-N-(3-carboxypropyl)-3-methoxycarbonyl-5-methoxy-8,8,18,18-tetramethylbacteriochlorin-13,15-dicarboimide [B5] | 375 | 0.78 | 808 | 32 | 0.50 | 376 | 0.50 | 819 | 36 | 0.38 | 819 | 35 | 834 | 44 | 0.13 | 0.29 | 1.7 ns and 1.70 ns | 13 | 3 | 6 | bathochromic shift of the Qy absorption band compared to B4 and II ([1]; DMF and water): ~50 nm; (Stokes) shift of Qy fluorescence maximum from Qy absorption peak ([2]; DMF): 11 nm; (Stokes) shift of Qy fluorescence maximum from Qy absorption peak ([2]; water): 15 nm; difference in kf between the two media (DMF and water) ([3]; DMF versus water): 6.5 fold; Φic (internal conversion yield) ([3]; DMF): 0.58; reduction of Φf in water vs DMF [3]: 87%; Φf (fluorescence quantum yield) ([3]; water with 5% DMF as cosolvent): 0.017; Φisc (intersystem crossing yield) ([3]; water with 5% DMF as cosolvent): 0.08; τS (lifetime of lowest singlet excited state) ([3]; water with 5% DMF as cosolvent): 1.4 ns and 1.40 ns; kf^−1 ([3]; water with 5% DMF as cosolvent): 84 ns; kic^−1 ([3]; water with 5% DMF as cosolvent): 2 ns; kisc^−1 ([3]; water with 5% DMF as cosolvent): 18 ns; Φic (internal conversion yield) ([3]; water with 5% DMF as cosolvent): 0.90; aggregation in water from absorption versus concentration [4]: obvious band broadening indicating some degree of aggregation |
